According to ChEMBL document CHEMBL1156049, “Potent biphenyl- and 3-phenyl pyridine-based inhibitors of acetyl-CoA carboxylase” (Bioorg Med Chem Lett, 2009):

Assays:
Acetyl-CoA carboxylase 2 = Acetyl-CoA carboxylase 2 (Homo sapiens, UniProt O00763); test: Inhibition of human recombinant ACC 2 expressed in baculovirus expression system by FAS-coupled assay
Summary of the method: (§1)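 Recombinant human ACC1 or ACC2 (baculovirus-expressed, purified), 2-4.5 nM, preincubated 10 min with compound in DMSO and FAS (1 µg/assay) in 50 mM HEPES pH 7.5, 10 mM sodium citrate, 20 mM MgCl2, 6 mM NaHCO3. Substrate mix then added: 2.4 µM [3H]acetyl-CoA, 47.6 µM acetyl-CoA, 100 µM NADPH, 0.125 mM ATP. Run 30 min at room temperature, stopped with EDTA. [3H]palmitic acid counted on phospholipid FlashPlate. IC50 averaged from 2–4 experiments.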

Acetyl-CoA carboxylase 1 = Acetyl-CoA carboxylase 1 (Homo sapiens, UniProt Q13085); test: Inhibition of human recombinant ACC 1 expressed in baculovirus expression system by FAS-coupled assay; summary of the method: as §1
Homo sapiens [1] = organism: Homo sapiens; test: Selectivity ratio of IC50 for human ACC 2 to IC50 for human ACC 1
Homo sapiens [2] = organism: Homo sapiens; test: Selectivity ratio of IC50 for human ACC 1 to IC50 for human ACC 2

Chain of Acetyl-CoA carboxylase 2 (O00763 whole entry): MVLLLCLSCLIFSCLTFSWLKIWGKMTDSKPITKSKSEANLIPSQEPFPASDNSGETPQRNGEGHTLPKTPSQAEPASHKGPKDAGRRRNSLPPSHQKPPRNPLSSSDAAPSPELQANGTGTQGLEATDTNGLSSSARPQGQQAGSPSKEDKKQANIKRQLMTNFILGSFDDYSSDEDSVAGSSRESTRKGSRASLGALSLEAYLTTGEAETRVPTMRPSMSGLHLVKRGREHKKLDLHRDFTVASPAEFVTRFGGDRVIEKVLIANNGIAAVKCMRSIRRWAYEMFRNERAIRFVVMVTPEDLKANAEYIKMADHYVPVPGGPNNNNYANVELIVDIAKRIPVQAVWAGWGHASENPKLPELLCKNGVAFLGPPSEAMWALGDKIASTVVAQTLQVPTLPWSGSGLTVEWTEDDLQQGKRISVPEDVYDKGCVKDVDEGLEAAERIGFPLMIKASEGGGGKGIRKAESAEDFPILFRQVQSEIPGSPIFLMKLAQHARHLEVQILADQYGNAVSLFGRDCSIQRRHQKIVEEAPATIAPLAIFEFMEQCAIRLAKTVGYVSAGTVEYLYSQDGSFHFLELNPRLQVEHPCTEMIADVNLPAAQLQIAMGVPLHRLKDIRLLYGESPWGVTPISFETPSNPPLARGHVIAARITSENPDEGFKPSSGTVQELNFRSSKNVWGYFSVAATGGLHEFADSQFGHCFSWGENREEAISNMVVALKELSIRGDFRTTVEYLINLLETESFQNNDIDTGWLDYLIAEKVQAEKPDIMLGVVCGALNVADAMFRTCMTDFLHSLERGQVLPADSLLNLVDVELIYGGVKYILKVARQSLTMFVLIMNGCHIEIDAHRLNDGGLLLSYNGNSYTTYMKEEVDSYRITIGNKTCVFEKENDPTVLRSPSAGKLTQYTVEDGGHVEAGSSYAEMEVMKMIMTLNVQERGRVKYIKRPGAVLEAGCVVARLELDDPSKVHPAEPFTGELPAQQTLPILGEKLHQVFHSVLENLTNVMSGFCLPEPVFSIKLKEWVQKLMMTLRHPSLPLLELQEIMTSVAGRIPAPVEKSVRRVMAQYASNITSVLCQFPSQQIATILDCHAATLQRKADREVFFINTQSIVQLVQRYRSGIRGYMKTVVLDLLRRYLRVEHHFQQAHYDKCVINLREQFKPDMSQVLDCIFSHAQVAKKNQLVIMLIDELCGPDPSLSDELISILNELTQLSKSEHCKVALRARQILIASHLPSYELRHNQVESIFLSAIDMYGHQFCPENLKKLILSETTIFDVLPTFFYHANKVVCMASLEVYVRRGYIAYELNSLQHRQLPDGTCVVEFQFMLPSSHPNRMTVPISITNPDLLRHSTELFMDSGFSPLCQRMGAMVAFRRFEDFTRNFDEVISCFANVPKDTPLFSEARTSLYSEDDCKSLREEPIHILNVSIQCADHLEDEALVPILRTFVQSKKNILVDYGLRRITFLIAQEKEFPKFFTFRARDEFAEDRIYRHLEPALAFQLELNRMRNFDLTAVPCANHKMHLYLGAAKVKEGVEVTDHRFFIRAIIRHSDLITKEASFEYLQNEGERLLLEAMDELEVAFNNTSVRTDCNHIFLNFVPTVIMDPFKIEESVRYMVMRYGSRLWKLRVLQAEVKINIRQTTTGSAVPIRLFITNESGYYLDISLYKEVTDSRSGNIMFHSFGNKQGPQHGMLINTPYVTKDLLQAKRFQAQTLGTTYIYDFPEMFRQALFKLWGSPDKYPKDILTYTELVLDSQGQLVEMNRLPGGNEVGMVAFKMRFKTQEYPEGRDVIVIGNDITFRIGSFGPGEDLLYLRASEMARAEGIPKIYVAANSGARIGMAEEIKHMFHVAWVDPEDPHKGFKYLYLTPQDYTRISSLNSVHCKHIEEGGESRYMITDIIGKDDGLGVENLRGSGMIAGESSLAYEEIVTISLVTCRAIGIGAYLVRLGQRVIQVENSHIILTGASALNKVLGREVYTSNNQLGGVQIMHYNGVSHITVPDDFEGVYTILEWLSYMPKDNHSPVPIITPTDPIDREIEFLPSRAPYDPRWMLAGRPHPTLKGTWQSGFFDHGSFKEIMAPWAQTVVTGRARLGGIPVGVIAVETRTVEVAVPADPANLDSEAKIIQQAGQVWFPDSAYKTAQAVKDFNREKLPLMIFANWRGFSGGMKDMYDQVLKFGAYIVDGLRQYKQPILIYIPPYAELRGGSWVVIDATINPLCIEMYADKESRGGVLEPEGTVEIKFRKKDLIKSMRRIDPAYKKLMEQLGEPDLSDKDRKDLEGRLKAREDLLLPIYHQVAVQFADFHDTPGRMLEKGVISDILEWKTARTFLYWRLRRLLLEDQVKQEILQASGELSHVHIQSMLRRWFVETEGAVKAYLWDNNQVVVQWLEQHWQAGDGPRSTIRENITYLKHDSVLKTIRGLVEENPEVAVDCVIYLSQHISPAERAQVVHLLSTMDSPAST

IC50 (Acetyl-CoA carboxylase 2) [µM]	IC50 (Acetyl-CoA carboxylase 1) [µM]	Selectivity ratio (Homo sapiens [1])	Selectivity ratio (Homo sapiens [2])	Structure (SMILES)
> 30	> 30	–	–	CCCCC(=O)NC(C)c1ccc(-c2ccc(Oc3ccc(OCCC)cc3)cc2)cc1 (stereo unspecified)
0.945	0.039	24	–	CC(=O)NC(C)c1ccc(-c2ccc(Oc3ccc(Cc4ccccc4)cc3)cc2)cc1 (stereo unspecified)
3.1	> 30	–	–	CCCOc1ccc(Oc2ccc(-c3ccc(C(C)NC(=O)OCC)cc3)cc2)cc1 (stereo unspecified)
0.032	0.049	–	–	CC(=O)NC(C)c1ccc(-c2ccc(Oc3cccc(Oc4ccccc4)c3)nc2)cc1 (stereo unspecified)
0.117	0.058	–	–	CC(=O)NC(C)c1ccc(-c2ccc(Oc3ccc(OCc4ccccc4)cc3)nc2)cc1 (stereo unspecified)
0.55	0.296	–	–	CCCOc1ccc(Oc2ccc(-c3ccc(C(C)NC(=O)C4CC4)cc3)cc2)cc1 (stereo unspecified)
0.014	0.017	–	–	CCCOc1ccc(Oc2ccc(-c3ccc(C(C)NC(C)=O)cc3)cc2)cc1 (stereo unspecified)
0.777	> 30	–	–	CCCOc1ccc(Oc2ccc(-c3ccc([C@@H](C)NC(C)=O)cc3)cn2)cc1
0.303	2.49	–	–	CC(=O)NC(C)c1ccc(-c2ccc(Oc3ccc(OC(C)C)cc3)cc2)c(C)c1 (stereo unspecified)
0.016	0.041	–	–	CC(=O)NC(C)c1ccc(-c2ccc(Oc3cccc(Oc4ccccc4)c3)cc2)cc1 (stereo unspecified)
0.093	0.415	–	–	CC(=O)NC(C)c1ccc(-c2ccc(Oc3ccc(OC(C)C)cc3)nc2)cc1 (stereo unspecified)
0.214	0.188	–	–	CCCOc1ccc(Oc2ccc(-c3ccc(C(C)NC(=O)C(C)C)cc3)cc2)cc1 (stereo unspecified)
0.113	0.035	–	–	CC(=O)NC(C)c1ccc(-c2ccc(Oc3ccc(C(=O)c4ccccc4)cc3)cc2)cc1 (stereo unspecified)
0.088	0.592	–	–	CC(=O)NC(C)c1ccc(-c2ccc(Oc3ccc(OC(C)C)cc3)cc2C)c(C)c1 (stereo unspecified)
0.012	0.013	–	–	CCCOc1cccc(Oc2ccc(-c3ccc(C(C)NC(C)=O)cc3)cc2)c1 (stereo unspecified)
0.114	0.081	–	–	CCCc1ccc(Oc2ccc(-c3ccc(C(C)NC(C)=O)cc3)cc2)cc1 (stereo unspecified)
0.141	0.319	–	–	CCCOc1ccc(Oc2ccc(-c3ccc(C(C)NC(=O)C4CC4)cc3)cn2)cc1 (stereo unspecified)
> 30	> 30	–	–	CC(=O)NC(C)c1ccc(-c2ccc(Oc3ccc(OCc4ccccc4)cc3)cc2)cc1 (stereo unspecified)
0.035	0.016	–	–	CC(=O)NC(C)c1ccc(-c2ccc(Oc3ccc(OC(C)C)cc3)cc2C)cc1 (stereo unspecified)
0.102	8.58	–	84	CCOc1cccc(Oc2ccc(-c3ccc(C(C)NC(C)=O)cc3)cc2)c1 (stereo unspecified)
> 30	2.77	–	–	CCCOc1ccc(Oc2ccc(-c3ccc(C(C)NC(=O)CCC)cc3)cc2)cc1 (stereo unspecified)

IC50 (Acetyl-CoA carboxylase 2) [µM]	IC50 (Acetyl-CoA carboxylase 1) [µM]	Selectivity ratio (Homo sapiens [1])	Selectivity ratio (Homo sapiens [2])	Structure (SMILES)
0.881	> 30	–	–	CCCOc1ccc(Oc2ccc(-c3ccc(C(C)NC(=O)COC)cc3)cn2)cc1 (stereo unspecified)
0.268	0.14	–	–	CC(=O)NC(C)c1ccc(-c2ccc(Oc3ccc(-c4c(O)ccc5c4CCCC5)cc3)cc2)cc1 (stereo unspecified)
0.609	0.036	17	–	CCCOc1cccc(Oc2ccc(-c3ccc(C(C)NC(=O)c4cn[nH]c4)cc3)cc2)c1 (stereo unspecified)
0.494	4.2	–	–	CCCOc1ccc(Oc2ccc(-c3ccc(C(C)NC(=O)CCC)cc3)cn2)cc1 (stereo unspecified)
0.119	1.63	–	14	CCOc1ccc(Oc2ccc(-c3ccc(C(C)NC(C)=O)cc3)cc2)cc1 (stereo unspecified)
0.018	0.11	–	6	CCCOc1ccc(Oc2ccc(-c3ccc(C(C)NC(C)=O)cc3)cn2)cc1 (stereo unspecified)
0.274	> 30	–	> 100	CCOc1ccc(Oc2ccc(-c3ccc(C(C)NC(C)=O)cc3)cn2)cc1 (stereo unspecified)
0.373	> 30	–	> 80	COc1cccc(Oc2ccc(-c3ccc(C(C)NC(C)=O)cc3)cc2)c1 (stereo unspecified)
> 30	0.089	> 300	–	COCCc1ccc(Oc2ccc(-c3ccc(C(C)NC(C)=O)cc3)cc2)cc1 (stereo unspecified)
0.007	0.014	–	–	CC(=O)NC(C)c1ccc(-c2ccc(Oc3ccc(Oc4ccccc4)cc3)cc2)cc1 (stereo unspecified)
0.033	0.017	–	–	CC(=O)NC(C)c1ccc(-c2ccc(Oc3ccc(OC(C)C)cc3)cc2)cc1 (stereo unspecified)
0.718	0.753	–	–	CCCOc1ccc(Oc2ccc(-c3ccc(C(C)NC(=O)COC)cc3)cc2)cc1 (stereo unspecified)
0.202	0.047	–	–	CCCOc1ccc(Oc2ccc(-c3ccc(C(C)NC(=O)CC)cc3)cc2)cc1 (stereo unspecified)
1.51	> 30	–	–	CCCCC(=O)NC(C)c1ccc(-c2ccc(Oc3ccc(OCCC)cc3)nc2)cc1 (stereo unspecified)
0.035	0.069	–	2	CCCOc1ccc(Oc2ccc(-c3ccc(C(C)NC(=O)CC)cc3)cn2)cc1 (stereo unspecified)
2.54	> 30	–	–	CCCOc1ccc(Oc2ccc(-c3ccc(C(C)NC(=O)c4cn[nH]c4)cc3)cn2)cc1 (stereo unspecified)
0.156	0.451	–	–	CCCOc1ccc(Oc2ccc(-c3ccc(C(C)NC(=O)C(C)C)cc3)cn2)cc1 (stereo unspecified)
0.008	0.035	–	–	CCCOc1ccc(Oc2ccc(-c3ccc([C@H](C)NC(C)=O)cc3)cn2)cc1
0.227	8.15	–	–	CCCOc1ccc(Oc2ccc(-c3ccc(C(C)NC(=O)OCC)cc3)cn2)cc1 (stereo unspecified)
1.84	2.06	–	–	CCCOc1ccc(Oc2ccc(-c3ccc(C(C)NC(=O)C(C)O)cc3)cc2)cc1 (racemic)
